{"source": "ChEMBL document CHEMBL4024753", "about": "“Lipoyl-Homotaurine Derivative (ADM_12) Reverts Oxaliplatin-Induced Neuropathy and Reduces Cancer Cells Malignancy by Inhibiting Carbonic Anhydrase IX (CAIX)” (J Med Chem, 2017)", "key": {"[1]": {"molecular_target": "T1, Carbonic anhydrase 9 (Homo sapiens, UniProt Q16790)", "settings": "100 uM"}, "[2]": {"test": "Antioxidant activity of compound assessed as reduction in ipoxanthine/xanthine oxidase-induced superoxide anion level after 30 mins by nitro blue tetrazolium-based spectrophotometric assay", "type": "functional", "how_it_was_run": "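Cell-free test with superoxide generated by a hypoxanthine–xanthine oxidase system. Nitro blue tetrazolium […] read after 30 min without or with increasing compound concentrations (up to 1000 μM).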"}, "[3]": {"molecular_target": "T1, Carbonic anhydrase 9", "settings": "100 uM", "remark": "listed apart in the source"}, "[4]": {"tested_on": "HT-29", "test": "Cytotoxicity against human HT-29 cells assessed as mortality at 1 to 300 uM after 24 hrs by MTT assay relative to control", "type": "functional", "how_it_was_run": "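Human colon cancer HT-29 cells incubated with increasing concentrations (1−300 μM) for 24 h; viability read by MTT test and expressed as % of viable cells relative to untreated control.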"}, "[5]": {"molecular_target": "Macrophage metalloelastase (Homo sapiens, UniProt P39900)", "sequence (P39900 whole entry, the tested form may be a part)": "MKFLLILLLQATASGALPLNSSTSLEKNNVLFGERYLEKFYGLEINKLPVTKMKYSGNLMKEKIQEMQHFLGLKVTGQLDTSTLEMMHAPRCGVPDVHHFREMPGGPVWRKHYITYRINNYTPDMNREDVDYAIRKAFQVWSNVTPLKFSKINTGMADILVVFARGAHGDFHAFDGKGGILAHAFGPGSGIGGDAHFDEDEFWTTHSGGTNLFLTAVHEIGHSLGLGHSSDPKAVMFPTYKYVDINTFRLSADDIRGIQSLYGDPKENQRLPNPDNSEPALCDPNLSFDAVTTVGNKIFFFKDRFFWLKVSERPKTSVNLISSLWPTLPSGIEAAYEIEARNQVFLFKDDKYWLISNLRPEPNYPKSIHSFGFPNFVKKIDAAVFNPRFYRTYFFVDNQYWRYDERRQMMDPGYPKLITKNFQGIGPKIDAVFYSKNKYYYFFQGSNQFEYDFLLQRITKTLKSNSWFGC", "test": "Binding affinity to human 15N-labeled MMP-12 catalytic domain (G106 to G263 residues) expressed in Escherichia coli BL21 Gold by 1H […] NMR method", "how_it_was_run": "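2D 1H−15N HSQC spectra of the MMP-12 catalytic domain titrated with ligand (up to 3.3 mM). Kd derived by fitting chemical shift variations of residues.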"}, "[6]": {"tested_on": "HT-29", "test": "Synergistic antiproliferative activity against human HT-29 cells assessed as cell viability at 100 uM after 24 hrs in presence of 10 uM oxaliplatin by MTT assay relative to control", "type": "functional", "how_it_was_run": "(§1)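 HT-29 cells co-treated 24 h with compound at 100 μM plus oxaliplatin (1, 10, 30, 100 or 300 μM). Viability by MTT as % viable cells versus untreated control. Compared to control and to compound alone.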"}, "[7]": {"molecular_target": "Transient receptor potential cation channel subfamily A member 1 (Homo sapiens) (UniProt O75762)", "sequence (O75762 whole entry)": "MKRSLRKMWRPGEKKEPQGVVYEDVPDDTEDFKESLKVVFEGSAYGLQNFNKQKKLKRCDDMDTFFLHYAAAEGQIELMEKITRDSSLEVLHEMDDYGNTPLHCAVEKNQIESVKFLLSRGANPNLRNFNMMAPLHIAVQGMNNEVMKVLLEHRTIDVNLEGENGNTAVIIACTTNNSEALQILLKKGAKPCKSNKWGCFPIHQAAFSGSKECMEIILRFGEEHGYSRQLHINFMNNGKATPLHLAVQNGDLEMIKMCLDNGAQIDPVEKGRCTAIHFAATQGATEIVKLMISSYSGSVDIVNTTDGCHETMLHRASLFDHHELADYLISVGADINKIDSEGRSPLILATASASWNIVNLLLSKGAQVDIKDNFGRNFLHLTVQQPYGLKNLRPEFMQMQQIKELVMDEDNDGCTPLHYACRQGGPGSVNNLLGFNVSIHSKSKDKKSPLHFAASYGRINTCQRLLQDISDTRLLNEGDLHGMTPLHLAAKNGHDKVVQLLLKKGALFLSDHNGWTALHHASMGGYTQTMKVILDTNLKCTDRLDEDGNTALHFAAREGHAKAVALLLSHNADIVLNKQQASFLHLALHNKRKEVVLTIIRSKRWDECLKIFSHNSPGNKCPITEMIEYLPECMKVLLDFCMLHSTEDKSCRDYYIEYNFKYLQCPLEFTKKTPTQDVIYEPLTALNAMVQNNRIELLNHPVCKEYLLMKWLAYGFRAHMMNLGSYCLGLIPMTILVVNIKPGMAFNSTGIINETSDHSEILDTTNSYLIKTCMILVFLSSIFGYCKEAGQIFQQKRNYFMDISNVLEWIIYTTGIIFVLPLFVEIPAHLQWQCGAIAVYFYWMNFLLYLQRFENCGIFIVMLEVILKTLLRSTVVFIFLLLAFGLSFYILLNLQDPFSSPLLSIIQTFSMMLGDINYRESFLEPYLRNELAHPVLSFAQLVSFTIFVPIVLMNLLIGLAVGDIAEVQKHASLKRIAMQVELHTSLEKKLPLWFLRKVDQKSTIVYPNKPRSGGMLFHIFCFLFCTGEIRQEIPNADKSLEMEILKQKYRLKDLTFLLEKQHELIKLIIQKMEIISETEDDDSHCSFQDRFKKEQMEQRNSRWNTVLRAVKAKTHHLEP", "test": "Inhibition of oxaliplatin activated TRPA1 (unknown origin) expressed in CHO cells assessed as reduction in channel evoked current at 30 uM by Patch-clamp method", "type": "cell-based", "how_it_was_run": "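CHO cells transiently transfected with wild-type TRPA1, EGFP as transfection marker. Whole-cell patch clamp 48−72 h after transfection. Voltage ramps read at +50 and −50 mV. Currents evoked by 50 μM oxaliplatin, then compound applied. n = 5 cells, unpaired Student's t test.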"}, "[8]": {"tested_on": "HT-29", "test": "Synergistic antiproliferative activity against human HT-29 cells assessed as cell viability at 100 uM after 24 hrs in presence of 30 uM oxaliplatin by MTT assay relative to control", "type": "functional", "how_it_was_run": "as §1"}, "[9]": {"molecular_target": "Carbonic anhydrase 12 (Homo sapiens, UniProt O43570)", "sequence (O43570 whole entry)": "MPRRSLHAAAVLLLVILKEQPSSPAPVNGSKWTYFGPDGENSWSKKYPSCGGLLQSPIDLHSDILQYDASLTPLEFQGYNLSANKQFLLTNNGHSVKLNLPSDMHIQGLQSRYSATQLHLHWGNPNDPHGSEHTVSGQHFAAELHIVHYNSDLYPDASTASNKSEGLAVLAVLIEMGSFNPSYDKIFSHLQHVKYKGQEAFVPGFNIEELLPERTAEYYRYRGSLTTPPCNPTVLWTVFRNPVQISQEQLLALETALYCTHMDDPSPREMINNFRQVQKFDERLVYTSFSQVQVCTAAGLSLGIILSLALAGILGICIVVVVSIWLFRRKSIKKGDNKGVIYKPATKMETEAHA", "test": "Inhibition of human carbonic anhydrase 12 incubated for 15 mins prior to testing by stopped flow CO2 hydrase assay"}, "[10]": {"molecular_target": "T1, Carbonic anhydrase 9", "settings": "100 uM", "remark": "listed apart in the source"}, "[11]": {"tested_on": "HT-29", "test": "Synergistic antiproliferative activity against human HT-29 cells assessed as cell viability at 100 uM after 24 hrs in presence of 300 uM oxaliplatin by MTT assay relative to control", "type": "functional", "how_it_was_run": "as §1"}, "[12]": {"molecular_target": "T1, Carbonic anhydrase 9", "settings": "100 uM", "remark": "listed apart in the source"}, "[13]": {"molecular_target": "T1, Carbonic anhydrase 9", "test": "Inhibition of human carbonic anhydrase 9 incubated for 15 mins prior to testing by stopped flow CO2 hydrase assay"}, "[14]": {"molecular_target": "T1, Carbonic anhydrase 9", "settings": "100 uM", "remark": "listed apart in the source"}, "[15]": {"tested_on": "HT-29", "test": "Antiproliferative activity against human HT-29 cells assessed as cell viability at 100 uM after 24 hrs by MTT assay relative to control", "type": "functional", "settings": "HT-29, 24 h, read-out: Activity", "how_it_was_run": "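HT-29 human colon cancer cells incubated 24 h with compound (range 1−300 μM). Viability by MTT, expressed as % viable cells relative to untreated control.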"}, "[16]": {"tested_on": "HT-29", "test": "Synergistic antiproliferative activity against human HT-29 cells assessed as cell viability at 100 uM after 24 hrs in presence of 100 uM oxaliplatin by MTT assay relative to control", "type": "functional", "settings": "HT-29, 24 h, read-out: Activity", "how_it_was_run": "as §1"}, "[17]": {"tested_on": "Astrocyte", "test": "Antioxidant activity in Sprague-Dawley rat primary cortical astrocytes assessed as inhibition of OXA-induced superoxide radical anion at 100 uM after 4 hrs by cytochrome C assay relative to control", "type": "functional", "how_it_was_run": "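Primary rat cortical astrocytes (5 × 10^5 cells/well) exposed to 100 μM oxaliplatin for 4 h, with or without co-incubated compound. Superoxide measured by cytochrome C assay. Absorbance in the presence of SOD subtracted as nonspecific. Mean ± SEM of three experiments versus untreated culture.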"}, "[18]": {"tested_on": "Rattus norvegicus", "test": "Antihyperalgesic activity in OXA-induced neuropathic pain Sprague-Dawley rat model assessed as reduction in response to noxious mechanical stimulus at 30 mg/kg, po after 15 to 75 mins on day 21 post induction", "type": "functional, organism-based", "how_it_was_run": "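Male Sprague-Dawley rats (200-250 g) given oxaliplatin 2.4 mg kg−1 ip daily in 0.5% glucose solution. On day 21, single po dose of test agent in 1% CMC vehicle. Paw-pressure test (noxious mechanical stimulus, weight tolerated) repeated over time after dosing. 12 rats per group from two experimental sets, mean ± SEM.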"}, "[19]": {"molecular_target": "T1, Carbonic anhydrase 9", "settings": "100 uM", "remark": "listed apart in the source"}, "[20]": {"tested_on": "HT-29", "test": "Synergistic antiproliferative activity against human HT-29 cells assessed as cell viability at 100 uM after 24 hrs in presence of 1 uM oxaliplatin by MTT assay relative to control", "type": "functional", "how_it_was_run": "as §1"}, "[21]": {"molecular_target": "T1, Carbonic anhydrase 9", "settings": "100 uM", "remark": "listed apart in the source"}}, "note": "pKd, pKi: −log10 of the molar value. Calls of active or inactive are those of the source. No cut-off for these calls is given here."}
{"smiles": "O=C(CCCCC1CCSS1)NCCCS(=O)(=O)[O-].[Na+]", "note": "(centres undefined)", "values": [{"measurement": "inhibition", "setting": "[1]", "value": "Active"}, {"measurement": "Activity", "setting": "[2]", "value": "Dose-dependent effect"}, {"measurement": "inhibition", "setting": "[3]", "value": "Active"}, {"measurement": "mortality", "setting": "[4]", "value": 20, "unit": "%"}, {"measurement": "pKd", "setting": "[5]", "value": 3.06}, {"measurement": "Activity", "setting": "[6]", "value": 78.6, "unit": "%"}, {"measurement": "inhibition", "setting": "[7]", "value": "Active"}, {"measurement": "Activity", "setting": "[8]", "value": 71.4, "unit": "%"}, {"measurement": "pKi", "setting": "[9]", "value": 6.14}, {"measurement": "inhibition", "setting": "[10]", "value": "Active"}, {"measurement": "Activity", "setting": "[11]", "value": 48.1, "unit": "%"}, {"measurement": "inhibition", "setting": "[12]", "value": "Active"}, {"measurement": "pKi", "setting": "[13]", "value": 6.18}, {"measurement": "inhibition", "setting": "[14]", "value": "Active"}, {"measurement": "viability at 100 µM", "setting": "[15]", "value": 81.3, "unit": "%"}, {"measurement": "viability at 100 µM", "setting": "[16]", "value": 67.4, "unit": "%"}, {"measurement": "inhibition at 100 µM", "setting": "[17]", "value": 75, "unit": "%"}, {"measurement": "Activity", "setting": "[18]", "value": "Active"}, {"measurement": "inhibition", "setting": "[19]", "value": "Active"}, {"measurement": "Activity", "setting": "[20]", "value": 74.6, "unit": "%"}, {"measurement": "inhibition", "setting": "[21]", "value": "Active"}]}
{"smiles": "O=S(=O)(O)/C=C/c1cc(Br)ccc1O", "values": [{"measurement": "pKi", "setting": "[9]", "value": 5.35}, {"measurement": "pKi", "setting": "[13]", "value": 5.17}]}
{"smiles": "O=C(CCCCC1CCSS1)NCCCCS(=O)(=O)O", "note": "(centres undefined)", "values": [{"measurement": "Activity", "setting": "[2]", "value": "Dose-dependent effect"}, {"measurement": "inhibition at 100 µM", "setting": "[17]", "value": 75, "unit": "%"}, {"measurement": "Activity", "setting": "[18]", "value": "Active"}]}
{"smiles": "O=C(CCCCC1CCSS1)NCCS(=O)(=O)O", "note": "(centres undefined)", "values": [{"measurement": "Activity", "setting": "[2]", "value": "Dose-dependent effect"}, {"measurement": "inhibition at 100 µM", "setting": "[17]", "value": 75, "unit": "%"}, {"measurement": "Activity", "setting": "[18]", "value": "Active"}]}
